Experimental findings from ChEMBL document CHEMBL2331396, “Exploration of 1-(3-chloro-4-(4-oxo-4H-chromen-2-yl)phenyl)-3-phenylurea derivatives as selective dual inhibitors of Raf1 and JNK1 kinases for anti-tumor treatment” (Bioorg Med Chem, 2013) are described below.

Data set [1] concerns the target Mitogen-activated protein kinase 14 (Homo sapiens) (UniProt Q16539). The data set can be described thus: Inhibition of p38-alpha (unknown origin) at 100 uM. The gist of the method:
(§1)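 Kinase-Glo Plus luminescent assay. Enzyme, substrate, ATP and compound were mixed in 25 mM HEPES pH 7.4 with 10 mM MgCl₂ and incubated 1 h at 30 °C. The reaction was stopped with an equal volume of Kinase-Glo Plus reagent. Luminescence reflects remaining ATP, inversely related to kinase activity, and is reported as percent inhibition at a single concentration.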

The target in data set [2] is RAF proto-oncogene serine/threonine-protein kinase (Homo sapiens) (UniProt P04049). In words: Inhibition of Raf1 (unknown origin) at 50 uM. The method in brief:
as §1

In data set [3] the target is Mitogen-activated protein kinase 14 (Homo sapiens) (UniProt Q16539). In words: Inhibition of p38-alpha (unknown origin) at 50 uM. The method in brief: as §1
A further data set has as its system HepG2. In words: Antiproliferative activity against human HepG2 cells assessed as growth inhibition measured after 48 hrs by MTT assay. The format is functional, cell-based. To be noted: HepG2, 48 h. The gist of the method: (§2)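 Compounds dissolved in DMSO and diluted in medium to final 0.5–50 µM (final DMSO <1%). Cells were grown in DMEM with 10% FBS, penicillin and streptomycin at 37 °C, 5% CO₂. They were seeded at 5 × 10⁵ cells/mL, incubated 24 h, then treated in triplicate per concentration for 48 h. MTT was added for 4 h, formazan dissolved in DMSO, absorbance read at 495 nm, and IC50 derived.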
In general terms: Formazan colour is commonly taken as a measure of viable cells.

The nature of data set [4]: Cytotoxicity against human QSG7701 cells assessed as inhibition rate at 50 uM measured after 48 hrs by MTT assay. The format is cell-based. The settings on record: read-out: INH. The method in brief: (§3)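 Normal liver cells were grown in DMEM with 10% FBS plus penicillin/streptomycin at 37 °C, 5% CO₂. They were seeded at 5 × 10⁵ cells/mL and incubated 24 h. Compounds from DMSO stock were added at final 50 or 100 µM (DMSO <1%), in triplicate, for 48 h. MTT was added for 4 h, formazan dissolved in DMSO, A495 read, and inhibition rate calculated.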

The next data set deals with HCT-116. The data set can be described thus: Antiproliferative activity against human HCT116 cells assessed as growth inhibition measured after 48 hrs by MTT assay. The class given is functional, cell-based. The settings on record: HCT-116, 48 h. The gist of the method: as §2
A short description of data set [5]: Cytotoxicity against human HL7702 cells assessed as inhibition rate at 50 uM measured after 48 hrs by MTT assay. The format is cell-based, L02. The settings on record: read-out: INH. The method in brief:
as §3

For another data set, the system named is A549. In words: Antiproliferative activity against human A549 cells assessed as growth inhibition measured after 48 hrs by MTT assay. The format is functional, cell-based. The settings on record: A549, 48 h. The gist of the method:
as §2

Data set [6] can be described thus: Cytotoxicity against human HL7702 cells assessed as inhibition rate at 100 uM measured after 48 hrs by MTT assay. The class given is cell-based, L02. The settings on record: read-out: INH. The gist of the method:
as §3

Data set [7] can be described thus: Cytotoxicity against human QSG7701 cells assessed as inhibition rate at 100 uM measured after 48 hrs by MTT assay. The format is cell-based. The settings on record: read-out: INH. The gist of the method:
as §3

The structures appear in SMILES notation. Activity calls are given as the source filed them. No cut-off for these calls is given here.

RAF proto-oncogene serine/threonine-protein kinase (Homo sapiens), sequence (P04049 whole entry): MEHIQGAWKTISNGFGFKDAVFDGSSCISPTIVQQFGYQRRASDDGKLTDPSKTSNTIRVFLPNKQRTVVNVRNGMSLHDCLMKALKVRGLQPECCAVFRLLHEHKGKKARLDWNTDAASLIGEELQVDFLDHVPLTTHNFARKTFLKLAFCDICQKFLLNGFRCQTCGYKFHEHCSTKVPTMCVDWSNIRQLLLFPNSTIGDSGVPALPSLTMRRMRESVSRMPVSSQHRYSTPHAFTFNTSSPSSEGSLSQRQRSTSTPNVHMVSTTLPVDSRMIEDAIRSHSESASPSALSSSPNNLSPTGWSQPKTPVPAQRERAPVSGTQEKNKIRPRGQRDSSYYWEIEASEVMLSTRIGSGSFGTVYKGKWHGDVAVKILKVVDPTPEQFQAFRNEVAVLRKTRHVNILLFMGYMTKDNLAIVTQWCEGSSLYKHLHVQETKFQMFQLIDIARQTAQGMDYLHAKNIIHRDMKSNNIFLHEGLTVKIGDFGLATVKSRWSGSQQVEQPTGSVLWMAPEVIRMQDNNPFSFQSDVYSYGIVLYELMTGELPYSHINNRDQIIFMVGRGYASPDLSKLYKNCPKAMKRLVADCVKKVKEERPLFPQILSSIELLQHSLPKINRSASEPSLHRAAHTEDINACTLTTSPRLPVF
Mitogen-activated protein kinase 14 (Homo sapiens), sequence (Q16539 whole entry): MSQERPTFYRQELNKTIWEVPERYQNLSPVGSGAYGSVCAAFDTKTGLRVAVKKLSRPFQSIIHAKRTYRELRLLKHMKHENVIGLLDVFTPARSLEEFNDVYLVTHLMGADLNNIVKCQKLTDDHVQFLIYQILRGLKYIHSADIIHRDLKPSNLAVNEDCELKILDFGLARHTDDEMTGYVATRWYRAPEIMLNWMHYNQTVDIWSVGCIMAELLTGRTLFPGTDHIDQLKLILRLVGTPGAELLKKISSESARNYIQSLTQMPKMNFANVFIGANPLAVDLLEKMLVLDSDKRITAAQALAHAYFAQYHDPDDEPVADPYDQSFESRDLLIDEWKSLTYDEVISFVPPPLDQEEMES

In general, inhibition refers to the relative decrease from the control value, in per cent. For `CCc1ccc2oc(-c3ccc(N)cc3Cl)cc(=O)c2c1`, the values for the inhibition in data set [1] and in [2] were 14.5% and 27%, respectively.
Turning to `Oc1ccc(-c2nc(-c3ccc(F)cc3)c(-c3ccncc3)[nH]2)cc1`, the inhibition in [3] is 106%.
A word on the IC50: it is the concentration needed to halve the response being measured. With `CNC(=O)c1cc(Oc2ccc(NC(=O)Nc3ccc(Cl)c(C(F)(F)F)c3)cc2)ccn1` [SORAFENIB], the IC50 was 5 µM in the data set on HepG2, 2.3 µM with HCT-116 and 4.5 µM with A549. Moreover, the cytotoxicity at 48 h, 50 µM in data set [4] amounted to 4.2%; in [5], 5.3%. Besides, the inhibition in data set [2] is 101%. Further, the cytotoxicity at 48 h, 100 µM worked out at 20.2% in data set [6] and 23.2% in [7].
With `COc1ccc2oc(-c3ccc(NC(=O)Nc4cccc(Cl)c4)cc3Cl)cc(=O)c2c1`, the half-maximal inhibitory concentration (IC50) amounted to 26.3 µM in the data set on HepG2, 9.6 µM with HCT-116 and 11 µM with A549. Further, the cytotoxicity at 48 h, 50 µM was 15.9% in data set [4] and 35.7% in data set [5]. Also, the cytotoxicity at 48 h, 100 µM is 40.6% in data set [6] and 30.1% in [7].
Regarding `COc1ccc2oc(-c3ccc(NC(=O)Nc4ccc(Cl)c(Cl)c4)cc3Cl)cc(=O)c2c1`, the half-inhibitory concentration (IC50) in the data set on HepG2 was determined as 9.9 µM; in the data set with HCT-116 it was 8.6 µM; with A549, 15.6 µM. Besides, the cytotoxicity at 48 h, 50 µM stood at 13.2% in data set [4] and 66.4% in data set [5]. Moreover, the results for the cytotoxicity at 48 h, 100 µM in data set [6] and in [7] were 77.9% and 42.5%, respectively.
As for `Nc1ccc(-c2cc(=O)c3ccc(O)cc3o2)c(Cl)c1`, the inhibition entry in data set [2] and in [3] was “inactive” in each case.
In the case of `CCc1ccc2oc(-c3ccc(NC(=O)Cc4ccc(F)cc4)cc3Cl)cc(=O)c2c1`, the IC50 in the data set on HepG2, in the data set with HCT-116 and in the data set with A549 was greater than 50 µM each time. Further, the cytotoxicity at 48 h, 50 µM in [4] came to 16.2%; in data set [5], 29.1%. Moreover, the cytotoxicity at 48 h, 100 µM in data set [6] was 45.2%; in data set [7] it was 36.9%.
